ChEMBL document CHEMBL1152409, “Constituents of the moss Polytrichum commune” (J Nat Prod, 2009)

Key:
Format in all cases: functional, cell-based
[1] = system: A549; test: Cytotoxicity against human A549 cells after 24 hrs by MTT assay; details: A549, 24 h
How it was run: (§1)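 Cell lines from ATCC were seeded at 3000 cells per well and exposed to a range of compound concentrations 24 h after seeding. Treatment lasted 24 h. MTT was then added and plates were incubated for a further 24 h. Viability was read as absorbance at 570 nm, and IC50 was determined.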

[2] = system: HepG2; test: Cytotoxicity against human HepG2 cells after 24 hrs by MTT assay; details: HepG2, 24 h; how it was run: as §1
[3] = system: LoVo; test: Cytotoxicity against human LoVo cells after 24 hrs by MTT assay; how it was run: as §1
[4] = system: MDA-MB-435; test: Cytotoxicity against human MDA-MB-435 cells after 24 hrs by MTT assay; details: MDA-MB-435, 24 h; how it was run: as §1
[5] = Cytotoxicity against human cells 6T-CEM after 24 hrs by MTT assay; how it was run: as §1

Measured: IC50

O=C1C[C@@H](c2ccccc2)Oc2cc(O)cc(/C=C\c3ccccc3)c21 [COMMUNIN A]
> 5 µg/mL: [1] | [2] | [3] | [4] | [5]

O=C1C[C@@H](c2ccccc2)Oc2cc(O)cc(/C=C/c3ccccc3)c21 [COMMUNIN B]
> 5 µg/mL: [1] | [2] | [3] | [4] | [5]

O=C1C[C@@H]2c3ccccc3O[C@H]3c4ccc(O)cc4-c4c(O)cc(O)c1c4[C@H]23 [OHIOENSIN H]
> 5 µg/mL: [1] | [2] | [3] | [4] | [5]
